Each block holds one molecule with its values, some of them ahead of it.
Tests used:
WiDr = experiment: In vitro inhibition of WiDr colon cancer cell line; type: functional, cell-based; conditions: Homo sapiens
Summary of the method: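 Cells plated at 50 000 per well in 96-well trays. Drugs dissolved in DMSO as stock, then diluted in buffer and added to wells. IC50 was calculated from concentration–survival curves over a concentration range giving 0–100% survival.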

RPMI-8226 [1] = experiment: In vitro inhibition of […] myeloma cancer cell line; type: functional, cell-based; conditions: Homo sapiens
Summary of the method: (§1)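 Cell growth inhibition: cells plated at 50 000/well; drugs dissolved in DMSO as stock and diluted in buffer before addition. IC50 taken from concentration-survival curves over a range of concentrations giving 0-100% survival.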

SW480 = experiment: In vitro inhibition of SW480 colon cancer cell line; type: functional, cell-based; conditions: Homo sapiens; summary of the method: as §1
2008/R [2] = experiment: In vitro inhibition of 2008/R ovarian cancer cell line; NA= Not achievable; type: functional, cell-based, Homo sapiens; summary of the method: as §1
2008/S [3] = experiment: In vitro inhibition of 2008/S ovarian cancer cell line; NA= Not achievable; type: functional, cell-based, Homo sapiens; summary of the method: as §1
A2780 [4] = experiment: In vitro inhibition of 2780/DOX ovarian cancer cell line; type: functional, cell-based; conditions: Homo sapiens; summary of the method: as §1
A2780 [5] = experiment: In vitro inhibition of 2780/S ovarian cancer cell line; type: functional, cell-based; conditions: Homo sapiens; summary of the method: as §1
Ovarian carcinoma cell = experiment: Inhibitory activity against ovarian cancer cell line; NA= Not achievable; type: functional, cell-based, Homo sapiens
Summary of the method: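 Fresh human tumor chemosensitivity assay: ovarian cancers removed surgically from patients, minced, and plated on soft agar as a single-cell suspension.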

RPMI-8226 [6] = experiment: Dose-Response relationship for DNA single-strand cleavage with the compound in human 8226 multiple myeloma cells at a concentration of 10 ug/mL x1 hr; type: functional
RPMI-8226 [7] = experiment: Dose-Response relationship for DNA single-strand cleavage with the compound in human 8226 multiple myeloma cells at a concentration of 1.0 ug/mL x1 hr; type: functional
2008/R [8] = experiment: In vitro inhibition of 2008/R ovarian cancer cell line; type: functional, cell-based; conditions: Homo sapiens; summary of the method: as §1
RPMI-8226 [9] = experiment: Dose-Response relationship for DNA single-strand cleavage with the compound in human 8226 multiple myeloma cells at a concentration of 0.1 ug/mL x1 hr.; type: functional
2008/S [10] = experiment: In vitro inhibition of 2008/S ovarian cancer cell line; type: functional, cell-based; conditions: Homo sapiens; summary of the method: as §1

SMILES: CC(=O)NC1=C(C)C(=O)c2c(nc3n2CCC3)C1=N
IC50 (WiDr): 10000 nM

SMILES: CC1=C(N(C)C)C(=O)c2nc3n(c2C1=O)CCC3OC(N)=O (configuration not stated)
IC50 (WiDr): 13000 nM

SMILES: CO[C@@]12[C@H](COC(N)=O)C3=C(C(=O)C(C)=C(N)C3=O)N1C[C@@H]1N[C@@H]12 [MITOMYCIN]
IC50 (RPMI-8226 [1]): 200 nM
IC50 (SW480): 7 nM
IC50 (WiDr): 10 nM
IC50 (2008/R [2]): Not Active
IC50 (2008/S [3]): Not Active
IC50 (A2780 [4]): 200 nM
IC50 (A2780 [5]): 100 nM

SMILES: CC(=O)OC1CCn2c1nc1c2C(=O)C(C)=C(N2CC2)C1=O (configuration not stated)
IC50 (RPMI-8226 [1]): 100 nM
IC50 (SW480): 9 nM
IC50 (Ovarian carcinoma cell): Not Active
Cleavage (RPMI-8226 [6]): 469
IC50 (WiDr): 10 nM
Cleavage (RPMI-8226 [7]): 321
IC50 (A2780 [4]): 16 nM
IC50 (2008/R [8]): 7 nM
Cleavage (RPMI-8226 [9]): 59
IC50 (A2780 [5]): 0.6 nM
IC50 (2008/S [10]): 7 nM

SMILES: CC1=C(N2CC2)C(=O)c2nc3n(c2C1=O)CCC3OC(N)=O (configuration not stated)
IC50 (RPMI-8226 [1]): 140 nM
IC50 (SW480): 19 nM
IC50 (WiDr): 100 nM
IC50 (2008/R [2]): Not Active
IC50 (2008/S [3]): Not Active
IC50 (A2780 [4]): 200 nM
IC50 (A2780 [5]): 100 nM

SMILES: CC(=O)NC1=C(C)C(=O)c2c(nc3n2CCC3)C1=O
IC50 (WiDr): 500 nM

SMILES: CC(=O)OC1CCn2c1nc1c2C(=O)C(C)=CC1=O (configuration not stated)
IC50 (WiDr): 300 nM

SMILES: CC1=C(N2CC2)C(=O)c2nc3n(c2C1=O)CCC3
IC50 (WiDr): 15 nM

SMILES: CC1=CC(=O)c2nc3n(c2C1=O)CCC3OC(N)=O (configuration not stated)
IC50 (WiDr): 10000 nM

SMILES: CC1=C(N(C)C)C(=O)c2nc3n(c2C1=O)CCC3
IC50 (WiDr): 13000 nM

Now from value to molecule:

IC50 (WiDr): 6000 nM
SMILES: CC(=O)NC1=C(C)C(=O)c2c(nc3n2CCC3OC(C)=O)C1=O (configuration not stated)

IC50 (WiDr): 16000 nM
SMILES: CC(=O)NC1=C(C)C(=O)c2c(nc3n2CCC3OC(N)=O)C1=O (configuration not stated)

IC50 (WiDr): 280 nM
SMILES: CC(=O)OC1CCn2c1nc1c2C(=O)C(C)=C(NC(=O)CCl)C1=N (configuration not stated)

IC50 (WiDr): 150 nM
SMILES: CC(=O)NC1=C(C)C(=O)c2c(nc3n2CCC3OC(C)=O)C1=N (configuration not stated)

IC50 (WiDr): 10000 nM
SMILES: CC(=O)OC1CCn2c1nc1c2C(=O)C(C)=C(N(C)C)C1=O (configuration not stated)

— ChEMBL document CHEMBL1125763, “Structure-activity studies of antitumor agents based on pyrrolo[1,2-a]benzimidazoles: new reductive alkylating DNA cleaving agents” (J Med Chem, 1991)
